The test system of test [1] is Mus musculus. Nature of the test: CNS activity in po dosed mouse assessed as alteration of exploratory behaviour. The settings on record: for minimal effective dose: Mus musculus, po, read-out: MED. In kind it is functional. In a few lines: (§1)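 Mice in groups of five, dosed orally, placed in doughnut-shaped activity cages (six infrared photocells) 90 min post-dose. Beam breaks counted cumulatively at 30, 60, 90 and 120 min in cage ([…]) plus 120-min total. Counts compared with vehicle-injected controls. Compounds dissolved in acetone.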

Test [2] has as its system Rattus norvegicus. Nature of the test: CNS activity in septal-lesioned rat assessed as decrease in hyperreactivity behaviour at 10 mg/kg, po. On the set-up: dose 10 mg/kg. The test is classed as functional, organism-based. In a few lines: (§2)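 Septal-lesioned rats rated hyperreactive at score ≥11 used as their own controls; oral dosing. Reactivity rated at 30, 60, 120, 240, 300 min post-dose. P value = postdrug rating sum / predrug sum per period. E value = mean of ten 30-min periods over 300 min, interpolated, / predrug sum. Student's t test, p<0.01.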

Test [3] relates to Rattus norvegicus. The experiment in a line: CNS activity in rat assessed as protection against muricide at 10 mg/kg, po. The test is classed as functional, organism-based. On the set-up: dose 10 mg/kg. In short, it runs like this: (§3)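 Rats with innate mouse-killing behaviour, control kill time under 5 s; three rats per dose, oral dosing, vehicle controls at equal injection volume. Muricide scored 15–360 min post-dose (0 = 0–59 s, 1 = 60–120 s, 2 = >120 s). Scores converted to percent protection versus vehicle; Student's t test for significance.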

Test [4] concerns Rattus norvegicus. The experiment in a line: CNS activity in po dosed septal-lesioned rat assessed as decrease in hyperreactivity behaviour. In kind it is functional. To be noted: for minimal effective dose: Rattus norvegicus, po, read-out: MED. In a few lines: as §2
Test [5] has as its system Rattus norvegicus. The experiment in a line: CNS activity in po dosed rat assessed as protection against muricide. In kind it is functional. To be noted: for minimal effective dose: Rattus norvegicus, po, read-out: MED. In a few lines: as §3
The subject of test [6] is Mus musculus. The experiment in a line: CNS activity in mouse assessed as alteration of exploratory behaviour at 20 mg/kg, po. In kind it is functional, organism-based. Further details: dose 20 mg/kg. In short, it runs like this: as §1

Activity calls are given as the source filed them. The calls are words filed in the database; no cut-off is given here.

As for `CCCCCCC(C)(C)c1cc(NS(C)(=O)=O)c2c(c1)OC(C)(C)C1=C2CC(C)CC1` (racemic), the minimal effective dose in the test on Mus musculus [1] is 20 mg/kg. Further, the outcome with Rattus norvegicus [2] and in the test with Rattus norvegicus [3] was inactive.
Consider `CCCCCC(C)C(C)c1cc(O)c2c(c1)OC(C)(C)C1=C2CC(C)CC1` (racemic), for which the minimal effective dose was determined as 0.62 mg/kg in the test on Mus musculus [1], 5 mg/kg in the test with Rattus norvegicus [4] and 2.5 mg/kg with Rattus norvegicus [5].
Regarding `CCCCCc1cc(O)c2c(c1)OC(C)(C)C1=C2CC(C)CC1` (racemic), the result in the test on Mus musculus [6] and with Rattus norvegicus [2] was inactive. Moreover, the minimal effective dose in the test with Rattus norvegicus [5] is 10 mg/kg.
Consider `CCCCCCC(C)(C)c1cc(O)c2c(c1)OC(C)(C)C1=C2CC(C)CC1` (stereo in doubt; l-4c), for which the MED in the test with Rattus norvegicus [5] was found to be 1.25 mg/kg.
As to `CCCCCC(C)C(C)c1cc(N)c2c(c1)OC(C)(C)C1=C2CC(C)CC1` (racemic), the minimal effective dose stood at 2.5 mg/kg in the test with Mus musculus [1], 10 mg/kg with Rattus norvegicus [4] and 5 mg/kg with Rattus norvegicus [5].
For `CCCCCCC(C)(C)c1cc(N)c2c(c1)OC(C)(C)C1=C2CC(C)CC1` (stereo in doubt; d-10c) [listing 1 of 2 here], in the test with Mus musculus [1], the MED stood at 10 mg/kg.
`CCCCCc1cc(N)c2c(c1)OC(C)(C)C1=C2CC(C)CC1` (racemic): the result in the test on Mus musculus [6], in the test on Rattus norvegicus [2] and in the test on Rattus norvegicus [3] was inactive.
`CCCCCc1cc2c(c(N(C)C)c1)C1=C(CCC(C)C1)C(C)(C)O2` (racemic): the result with Mus musculus [6], in the test on Rattus norvegicus [2] and in the test with Rattus norvegicus [3] was inactive.
Regarding `CCCCCCC(C)(C)c1cc(O)c2c(c1)OC(C)(C)C1=C2CC(C)CC1` (stereo in doubt; d-4c), the MED in the test on Mus musculus [1] is 0.31 mg/kg; in the test on Rattus norvegicus [4], 2.5 mg/kg; in the test on Rattus norvegicus [5], 5 mg/kg.
With `CCCCCCC(C)(C)c1cc(N)c2c(c1)OC(C)(C)C1=C2CC(C)CC1` (stereo in doubt; d-10c) [listing 2 of 2 here], the result in the test with Rattus norvegicus [2] and with Rattus norvegicus [3] was inactive.
For `CCCCCCC(C)(C)c1cc(N)c2c(c1)OC(C)(C)C1=C2CC(C)CC1` (stereo in doubt; l-10c) [listing 1 of 2 here], in the test with Rattus norvegicus [2], the outcome was inactive.
As for `CCCCCC(C)C(C)c1cc(S)c2c(c1)OC(C)(C)C1=C2CC(C)CC1` (racemic), the result in the test with Mus musculus [6], in the test on Rattus norvegicus [2] and with Rattus norvegicus [3] was inactive.
On to `CCCCCCC(C)(C)c1cc(N)c2c(c1)OC(C)(C)C1=C2CC(C)CC1` (stereo in doubt; l-10c) [listing 2 of 2 here], for which the MED in the test with Mus musculus [1] amounted to 5 mg/kg; in the test with Rattus norvegicus [5] it was 10 mg/kg.
For the compound `CCCCCC(C)C(C)c1cc2c(c(N(C)C)c1)C1=C(CCC(C)C1)C(C)(C)O2` (racemic), in the test on Mus musculus [1], the minimal effective dose amounted to 20 mg/kg. For the same compound, the outcome in the test with Rattus norvegicus [2] and in the test with Rattus norvegicus [3] was inactive.
Take `CCCCCCC(C)(C)c1cc(N)c2c(c1)OC(C)(C)C1=C2CC(C)CC1` (racemic) [listing 1 of 2 here]: the outcome in the test on Rattus norvegicus [2] was inactive.
Consider `CCCCCCC(C)(C)c1cc(O)c2c(c1)OC(C)(C)C1=C2CC(C)CC1` (racemic), for which the minimal effective dose with Mus musculus [1] came out at 0.62 mg/kg; with Rattus norvegicus [4] it was 1.25 mg/kg. In the test on Rattus norvegicus [5], the MED was 0.62 mg/kg.
As for `CCCCCc1cc(S)c2c(c1)OC(C)(C)C1=C2CC(C)CC1` (racemic), the result in the test on Mus musculus [6], in the test with Rattus norvegicus [2] and in the test on Rattus norvegicus [3] was inactive.
With `CCCCCCC(C)(C)c1cc(N)c2c(c1)OC(C)(C)C1=C2CC(C)CC1` (racemic) [listing 2 of 2 here], the minimal effective dose in the test on Mus musculus [1] turned out to be 5 mg/kg; in the test with Rattus norvegicus [5] it was 10 mg/kg.
For `CCCCCC(C)C(C)c1cc(NC)c2c(c1)OC(C)(C)C1=C2CC(C)CC1` (racemic), in the test with Mus musculus [1], the minimal effective dose stood at 20 mg/kg. The result with Rattus norvegicus [2] and with Rattus norvegicus [3] was inactive.
`CCCCCc1cc(NC(C)=O)c2c(c1)OC(C)(C)C1=C2CC(C)CC1` (racemic): the result with Mus musculus [6], with Rattus norvegicus [2] and in the test with Rattus norvegicus [3] was inactive.
On to `CCCCCC(C)C(C)c1cc(NC(C)=O)c2c(c1)OC(C)(C)C1=C2CC(C)CC1` (racemic), for which the result in the test with Mus musculus [6] and in the test on Rattus norvegicus [2] was inactive. Besides, the minimal effective dose in the test with Rattus norvegicus [5] was determined as 10 mg/kg.

Values taken from ChEMBL document CHEMBL3244312, “Cannabinoids. 1. 1-Amino- and 1-mercapto-7,8,9,10-tetrahydro-6H-dibenzo [b,d]pyrans” (1977).
